In ChEMBL document CHEMBL4152196, “Design, synthesis and biological evaluation of novel trimethylangelicin analogues targeting nuclear factor kB (NF-kB)” (Eur J Med Chem, 2018):
Calls of active or inactive are those of the source. The rule behind the calls is not given here.

Columns and labels:
Salmonella typhimurium [1] = experiment: Genotoxicity in Salmonella typhimurium TA98 assessed as revertant colonies at 10 uL/plate in presence of Sprague-Dawley rat S9 metabolic activation after 72 hrs by Ames test (reference value: 1); type: toxicity, organism-based; settings: salmonella enterica subsp. enterica serovar typhimurium
U-251 = experiment: Cytotoxicity against human U251 cells after 2 days by cell counting analysis; type: cell-based; settings: u-251, 48 h
Salmonella typhimurium [2] = experiment: Genotoxicity in Salmonella typhimurium TA1535 assessed as revertant colonies at 10 uL/plate in presence of Sprague-Dawley rat S9 metabolic activation after 72 hrs by Ames test (reference value: 1); type: toxicity, organism-based; settings: salmonella enterica subsp. enterica serovar typhimurium
Salmon testes DNA [3] = experiment: Binding affinity to salmon testes DNA assessed as furocoumarin-pyrimidine base formation in presence of 15 J/cm2 UVA light irradiation by TLC analysis; type: nucleic-acid assay; settings: Salmonidae
Salmonella typhimurium [4] = experiment: Genotoxicity in Salmonella typhimurium TA1535 assessed as revertant colonies at 1 uL/plate in absence of Sprague-Dawley rat S9 metabolic activation after 72 hrs by Ames test (reference value: 1); type: toxicity, organism-based; settings: salmonella enterica subsp. enterica serovar typhimurium
Salmonella typhimurium [5] = experiment: Genotoxicity in Salmonella typhimurium TA97A assessed as revertant colonies at 10 uL/plate in absence of Sprague-Dawley rat S9 metabolic activation after 72 hrs by Ames test (reference value: 1); type: toxicity, organism-based; settings: salmonella enterica subsp. enterica serovar typhimurium
Salmonella typhimurium [6] = experiment: Genotoxicity in Salmonella typhimurium TA100 assessed as revertant colonies at 50 uL/plate in absence of Sprague-Dawley rat S9 metabolic activation after 72 hrs by Ames test (reference value: 1); type: toxicity, organism-based; settings: salmonella enterica subsp. enterica serovar typhimurium
Salmonella typhimurium [7] = experiment: Genotoxicity in Salmonella typhimurium TA98 assessed as revertant colonies at 100 uL/plate in absence of Sprague-Dawley rat S9 metabolic activation after 72 hrs by Ames test (reference value: 1); type: toxicity, organism-based; settings: salmonella enterica subsp. enterica serovar typhimurium
Salmonella typhimurium [8] = experiment: Genotoxicity in Salmonella typhimurium TA98 assessed as revertant colonies at 100 uL/plate in presence of Sprague-Dawley rat S9 metabolic activation after 72 hrs by Ames test (reference value: 1); type: toxicity, organism-based; settings: salmonella enterica subsp. enterica serovar typhimurium
Salmonella typhimurium [9] = experiment: Genotoxicity in Salmonella typhimurium TA1535 assessed as revertant colonies at 50 uL/plate in presence of Sprague-Dawley rat S9 metabolic activation after 72 hrs by Ames test (reference value: 1); type: toxicity, organism-based; settings: salmonella enterica subsp. enterica serovar typhimurium
Salmon testes DNA [10] = experiment: Induction of damage in salmon testes DNA at 100 uM in absence of 2.5 to 7.5 J/cm2 UVA irradiation by ethidium bromide dye-based agarose gel electrophoresis analysis; type: nucleic-acid assay; settings: salmonidae
Salmonella typhimurium [11] = experiment: Genotoxicity in Salmonella typhimurium TA100 assessed as revertant colonies at 1 uL/plate in presence of Sprague-Dawley rat S9 metabolic activation after 72 hrs by Ames test (reference value: 1); type: toxicity, organism-based; settings: salmonella enterica subsp. enterica serovar typhimurium
Homo sapiens = organism: Homo sapiens; experiment: Inhibition of NF-kappaB (unknown origin) assessed as decrease in NF-kappaB/DNA interaction at 12.5 uM using 32P-labeled target NF-kappaB double-stranded oligonucleotide after 30 mins by EMSA
IB3-1 [12] = experiment: Inhibition of TNF-alpha induced IL-10 production in human IB3-1 cells at 1 uM preincubated for 5 hrs followed by TNF-alpha stimulation and measured after 24 hrs relative to control; type: functional
Summary of the method: (§1)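 IB3-1 cells (CF patient, ΔF508/W1282X, adeno12/SV40-immortalized) grown in LHC-8 with 5% FBS, no gentamycin, 37°C/5% CO₂; 60% confluent monolayers seeded, compound added after 24 h, 5 h before 80 ng/ml TNF-α, then 24 h further incubation. Cytokines in supernatants measured by Bioplex 27-plex Luminex bead assay: beads, detection antibody, streptavidin–phycoerythrin, 30/30/10 min at room temperature.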

Salmonella typhimurium [13] = experiment: Genotoxicity in Salmonella typhimurium TA100 assessed as revertant colonies at 5 uL/plate in absence of Sprague-Dawley rat S9 metabolic activation after 72 hrs by Ames test (reference value: 1); type: toxicity, organism-based; settings: salmonella enterica subsp. enterica serovar typhimurium
Salmonella typhimurium [14] = experiment: Genotoxicity in Salmonella typhimurium TA98 assessed as revertant colonies at 10 uL/plate in absence of Sprague-Dawley rat S9 metabolic activation after 72 hrs by Ames test (reference value: 1); type: toxicity, organism-based; settings: salmonella enterica subsp. enterica serovar typhimurium
Salmonella typhimurium [15] = experiment: Genotoxicity in Salmonella typhimurium TA1535 assessed as revertant colonies at 50 uL/plate in absence of Sprague-Dawley rat S9 metabolic activation after 72 hrs by Ames test (reference value: 1); type: toxicity, organism-based; settings: salmonella enterica subsp. enterica serovar typhimurium
IB3-1 [16] = experiment: Inhibition of TNF-alpha induced IL-15 production in human IB3-1 cells at 1 uM preincubated for 5 hrs followed by TNF-alpha stimulation and measured after 24 hrs relative to control; type: functional; summary of the method: as §1
Salmonella typhimurium [17] = experiment: Genotoxicity in Salmonella typhimurium TA100 assessed as revertant colonies at 50 uL/plate in presence of Sprague-Dawley rat S9 metabolic activation after 72 hrs by Ames test (reference value: 1); type: toxicity, organism-based; settings: salmonella enterica subsp. enterica serovar typhimurium
Salmonella typhimurium [18] = experiment: Genotoxicity in Salmonella typhimurium TA100 assessed as revertant colonies at 10 uL/plate in absence of Sprague-Dawley rat S9 metabolic activation after 72 hrs by Ames test (reference value: 1); type: toxicity, organism-based; settings: salmonella enterica subsp. enterica serovar typhimurium
Salmonella typhimurium [19] = experiment: Genotoxicity in Salmonella typhimurium TA100 assessed as revertant colonies at 100 uL/plate in absence of Sprague-Dawley rat S9 metabolic activation after 72 hrs by Ames test (reference value: 1); type: toxicity, organism-based; settings: salmonella enterica subsp. enterica serovar typhimurium
[20] = Inhibition of NF-kappaB (unknown origin) assessed as decrease in NF-kappaB/DNA interaction using 32P-labeled target NF-kappaB double-stranded oligonucleotide after 30 mins by EMSA; parameters: species or system Homo sapiens
Summary of the method: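 Purified NF-κB p50 (0.1 µl/20 µl, 50 gsu) was combined with 0.25 ng of ³²P-labeled double-stranded NF-κB consensus oligonucleotide. Bound 30 min at room temperature, then run on 6% polyacrylamide in 0.25× TBE at 200 V. IC₅₀ is 50% inhibition of the complex.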

Salmonella typhimurium [21] = experiment: Genotoxicity in Salmonella typhimurium TA97A assessed as revertant colonies at 10 uL/plate in presence of Sprague-Dawley rat S9 metabolic activation after 72 hrs by Ames test (reference value: 1); type: toxicity, organism-based; settings: salmonella enterica subsp. enterica serovar typhimurium
Salmonella typhimurium [22] = experiment: Genotoxicity in Salmonella typhimurium TA97A assessed as revertant colonies at 5 uL/plate in presence of Sprague-Dawley rat S9 metabolic activation after 72 hrs by Ames test (reference value: 1); type: toxicity, organism-based; settings: salmonella enterica subsp. enterica serovar typhimurium
Salmon testes DNA [23] = experiment: Induction of damage in salmon testes DNA at 100 uM in presence of 2.5 to 7.5 J/cm2 UVA irradiation by ethidium bromide dye-based agarose gel electrophoresis analysis; type: nucleic-acid assay; settings: salmonidae
Salmonella typhimurium [24] = experiment: Genotoxicity in Salmonella typhimurium TA97A assessed as revertant colonies at 100 uL/plate in absence of Sprague-Dawley rat S9 metabolic activation after 72 hrs by Ames test (reference value: 1); type: toxicity, organism-based; settings: salmonella enterica subsp. enterica serovar typhimurium
IB3-1 [25] = experiment: Inhibition of TNF-alpha induced IFN-gamma production in human IB3-1 cells at 1 uM preincubated for 5 hrs followed by TNF-alpha stimulation and measured after 24 hrs relative to control; type: functional; summary of the method: as §1
Salmonella typhimurium [26] = experiment: Genotoxicity in Salmonella typhimurium TA1535 assessed as revertant colonies at 1 uL/plate in presence of Sprague-Dawley rat S9 metabolic activation after 72 hrs by Ames test (reference value: 1); type: toxicity, organism-based; settings: salmonella enterica subsp. enterica serovar typhimurium
Salmonella typhimurium [27] = experiment: Genotoxicity in Salmonella typhimurium TA1535 assessed as revertant colonies at 10 uL/plate in absence of Sprague-Dawley rat S9 metabolic activation after 72 hrs by Ames test (reference value: 1); type: toxicity, organism-based; settings: salmonella enterica subsp. enterica serovar typhimurium

With `CCc1cc2c(C(C)C)cc(=O)oc2c2c(C)coc12` the T/C (Salmonella typhimurium [1]) was 0.7, the Activity (U-251) was “Non-Toxic” and the T/C (Salmonella typhimurium [2]) was 1.2. For the same compound, the Activity (Salmon testes DNA [3]) was “inactive”, the T/C (Salmonella typhimurium [4]) was 1.1 and the T/C (Salmonella typhimurium [5]) was 1.2. For the same compound, the T/C (Salmonella typhimurium [6]) was 0.9, the T/C (Salmonella typhimurium [7]) was 1.2 and the T/C (Salmonella typhimurium [8]) was 0.6. For the same compound, the T/C (Salmonella typhimurium [9]) was 1, the Activity (Salmon testes DNA [10]) was “Not Active” and the T/C (Salmonella typhimurium [11]) was 1.1. The inhibition (Homo sapiens) was “Active”, the inhibition at 1 µM (IB3-1 [12]) was over 20% and the T/C (Salmonella typhimurium [13]) was 1. The T/C (Salmonella typhimurium [14]) was 1.3, the T/C (Salmonella typhimurium [15]) was 1 and the inhibition at 1 µM (IB3-1 [16]) was over 20%. It also gave a T/C (Salmonella typhimurium [17]) of 1.2, a T/C (Salmonella typhimurium [18]) of 0.8 and a T/C (Salmonella typhimurium [19]) of 0.9. The IC50 [20] was 7.4 µM, the T/C (Salmonella typhimurium [21]) was 1.2 and the T/C (Salmonella typhimurium [22]) was 1.1. For the same compound, the Activity (Salmon testes DNA [23]) was “Not Active”, the T/C (Salmonella typhimurium [24]) was 1 and the inhibition at 1 µM (IB3-1 [25]) was over 20%. It also gave a T/C (Salmonella typhimurium [26]) of 1.1 and a T/C (Salmonella typhimurium [27]) of 0.9.
